From ChEMBL document CHEMBL1914330 (Eur J Med Chem, 2011)
Calls of active or inactive are those of the source. The calls are words filed in the database; no cut-off is given here.

How the values were obtained:
[1] = test system: HT-29; assay: Antitumor activity against human HT-29 cells xenografted in BALB/c nude mouse assessed as reduction in tumor mass at 100 mg/kg, ip administered 3 times per week for 1 week; assay type: functional, organism-based; parameters: dose 100 mg/kg
[2] = test system: HeLa; assay: Induction of cell cycle arrest at G2/M phase in human HeLa cells assessed as decrease in Cdc25C expression at 0.25 to 5 uM after 24 hrs by Western blot analysis; assay type: functional, cell-based
How it was run: (§1)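 HeLa cells treated for 24 or 48 h were washed in cold PBS and lysed on ice for 30 min. Lysates were cleared at 15,000 × g, run on SDS-PAGE and blotted. Membranes were probed 2 h at room temperature with antibodies to the target protein, then peroxidase secondary and ECL. Blots were reprobed for β-actin as loading control.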

[3] = test system: HeLa; assay: Induction of apoptosis in human HeLa cells assessed as accumulation of necrotic cells after 48 hrs by Annexin-V-FITC/propidium iodide staining-based flow cytometric analysis; assay type: functional, cell-based
How it was run: (§2)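 HeLa cells treated for 24 or 48 h, then labelled with annexin-V-FITC and PI. Analysed by flow cytometry with excitation at 488 nm and emission at 525 nm (FITC) and 585 nm (PI). Quadrants scored as live, early apoptotic, late apoptotic or necrotic. Mean ± SEM of four independent experiments.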

[4] = test system: A549; assay: Antiproliferative activity against human A549 cells after 72 hrs by MTT assay; assay type: functional, cell-based; settings: A549, 72 h
How it was run: (§3)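 Cells seeded at 8 × 10³ per well in complete medium and exposed to a range of compound concentrations at 37 °C for 72 h. Viability read by MTT test. IC50 taken as the concentration inhibiting proliferation by 50%.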

[5] = test system: FM3A; assay: Antiproliferative activity against mouse FM3A cells after 2 days by coulter counter analysis; assay type: functional, cell-based; settings: 48 h
[6] = test system: A549; assay: Ratio of IC50 for taxol-resistant human A549-T12 cells to IC50 for human A549 cells; assay type: functional
[7] = test system: HeLa; assay: Cell cycle arrest in human HeLa cells assessed as decrease in cell accumulation in S phase at 0.5 uM after 24 hrs by propidium iodide staining-based flow cytometry; assay type: functional
How it was run: (§4)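 HeLa cells treated for 24 h over 0.06–0.5 µM. Cells fixed in ice-cold 70% ethanol, lysed with buffer containing RNase A and 0.1% Triton X-100, and stained with PI. DNA content read by flow cytometry, including the sub-G1 fraction. Mean ± SEM of three independent experiments.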

[8] = test system: HeLa; assay: Cell cycle arrest in human HeLa cells assessed as decrease in cell accumulation in G1 phase after 24 hrs by propidium iodide staining-based flow cytometry; assay type: functional; how it was run: as §4
[9] = test system: HeLa; assay: Effect on Bcl2 protein expression in human HeLa cells at 0.25 to 0.5 uM after 24 hrs by Western blot analysis; assay type: functional, cell-based; how it was run: as §1
[10] = test system: LoVo; assay: Antiproliferative activity against doxorubicin-resistant human LoVo cells after 72 hrs by MTT assay; assay type: functional, cell-based; how it was run: as §3
[11] = test system: HeLa; assay: Induction of apoptosis in human HeLa cells assessed as loss of mitochondrial membrane potential after 24 to 48 hrs by JC1 staining-based flow cytometric analysis; assay type: functional, cell-based
How it was run: (§5)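 After 24 or 48 h treatment, HeLa cells were trypsinized and resuspended in HBSS with JC-1 (1 µM). Incubated 10 min at 37 °C, washed, and read by flow cytometry for red (590 nm) aggregate versus green (530 nm) monomer. Mean ± SEM of three experiments.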

[12] = test system: HeLa; assay: Induction of apoptosis in human HeLa cells assessed as accumulation of late apoptotic cells after 48 hrs by Annexin-V-FITC/propidium iodide staining-based flow cytometric analysis; assay type: functional, cell-based; how it was run: as §2
[13] = test system: HeLa; assay: Induction of cell cycle arrest at G2/M phase in human HeLa cells assessed as partial recovery in Cdc2 phosphorylation at Tyr15 at 0.25 to 5 uM after 48 hrs by Western blot analysis; assay type: functional, cell-based; how it was run: as §1
[14] = test system: HeLa; assay: Induction of apoptosis in human HeLa cells assessed as ROS production at 0.25 to 5 uM after 24 to 48 hrs by hydroethidine-staining-based flow cytometric analysis; assay type: functional, cell-based
How it was run: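 HeLa cells treated 24 or 48 h, trypsinized and resuspended in HBSS containing HE (2.5 µM) or H₂DCFDA (0.1 µM). Incubated 10 min at 37 °C, resuspended in HBSS, and ROS read by flow cytometry. Mean ± SEM of three independent experiments.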

[15] = test system: HeLa; assay: Induction of apoptosis in human HeLa cells assessed as decrease in Bcl2 protein expression at 0.25 to 0.5 uM after 48 hrs by Western blot analysis; assay type: functional, cell-based; how it was run: as §1
[16] = test system: HeLa; assay: Effect on Bax protein expression in human HeLa cells at 0.25 to 0.5 uM after 24 to 48 hrs by Western blot analysis; assay type: functional, cell-based; how it was run: as §1
[17] = test system: Mus musculus; assay: Toxicity in nude BALB/c mouse xenografted with human HT-29 cells assessed as weight changes at 100 mg/kg, ip administered 3 times per week for 1 week; assay type: organism-based; parameters: dose 100 mg/kg, route intraperitoneal; settings: in vivo, 168 h
How it was run: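 HT-29 cells in log phase, suspended at 1 × 10⁷ cells/mL in serum-free RPMI 1640, 0.2 mL injected subcutaneously into the back of nude mice. At about 300 mm³, mice were randomised to vehicle or treatment groups (six per group). The compound was given in DMSO by i.p. injection at 0.01 mL/g body weight. Body weight was recorded on set days; mice were euthanised after 23 days.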

[18] = species: Bos taurus; assay: Displacement of [3H]colchicine from bovine brain tubulin at 5 uM by DEAE-cellulose filter method
How it was run: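 Inhibition of [³H]colchicine binding to bovine brain tubulin. Reaction mixtures held 1 µM tubulin, 5 µM [³H]colchicine and 5 µM test compound.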

[19] = test system: HeLa; assay: Induction of apoptosis in human HeLa cells assessed as PARP cleavage at 0.25 to 5 uM by Western blot analysis; assay type: functional, cell-based; settings: TDE = time-dependent effect; how it was run: as §1
[20] = test system: CCRF-CEM; assay: Ratio of IC50 for vinblastine-resistant human CEM/VBL100 cells to IC50 for human CEM cells; assay type: functional
[21] = test system: HeLa; assay: Antiproliferative activity against human HeLa cells after 2 days by coulter counter analysis; assay type: functional, cell-based; settings: 48 h
How it was run: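 Cells suspended at 300,000–500,000 cells/mL and mixed 1:1 with diluted compound. Incubated at 37 °C for two days, then counted with a Coulter counter. IC50 is the concentration inhibiting proliferation by 50%, as mean ± SE from dose-response curves of at least three independent experiments.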

[22] = Antiproliferative activity against human taxol-resistant A549-T12 cells after 72 hrs by MTT assay; assay type: functional, cell-based; settings: A549, 72 h; how it was run: as §3
[23] = test system: HeLa; assay: Induction of cell cycle arrest at G2/M phase in human HeLa cells assessed as increase in cyclin B1 expression at 0.25 to 5 uM after 24 hrs by Western blot analysis; assay type: functional, cell-based; how it was run: as §1
[24] = test system: HeLa; assay: Induction of cell cycle arrest at G2/M phase in human HeLa cells assessed as disappearance of Cdc25C expression at 0.25 to 5 uM after 48 hrs by Western blot analysis; assay type: functional, cell-based; how it was run: as §1
[25] = test system: HeLa; assay: Induction of apoptosis in human HeLa cells assessed as accumulation of late apoptotic cells after 24 hrs by Annexin-V-FITC/propidium iodide staining-based flow cytometric analysis; assay type: functional, cell-based; how it was run: as §2
[26] = test system: LoVo; assay: Antiproliferative activity against human LoVo cells after 72 hrs by MTT assay; assay type: functional, cell-based; how it was run: as §3
[27] = test system: HeLa; assay: Induction of apoptosis in human HeLa cells assessed as loss of mitochondrial membrane potential at 0.25 to 5 uM by JC1 staining-based flow cytometric analysis; assay type: functional, cell-based; settings: TDE = time-dependent effect; how it was run: as §5
[28] = Antiproliferative activity against human vinblastine-resistant CEM/VBL100 cells after 72 hrs by MTT assay; assay type: functional, cell-based; settings: CEM/VBL100, 72 h; how it was run: as §3

Compound: COc1cc(C(=O)c2sc(N3CCCC3)nc2N)cc(OC)c1OC
- Activity [1]: Active
- Activity [2]: Active
- Activity [3]: Active
- IC50 [4]: 37 nM
- IC50 [5]: 180 nM
- Ratio IC50 [6]: 4.3
- Activity [7]: Active
- Activity [8]: Dose-dependent effect
- Activity [9]: inactive
- IC50 [10]: 430 nM
- Activity [11]: Dose-dependent effect
- Activity [12]: Active
- Activity [13]: inactive
- Activity [14]: Active
- Activity [15]: Active
- Activity [16]: inactive
- Activity [17]: Non-toxic
- inhibition [18]: 67%
- Activity [19]: tde
- Ratio IC50 [20]: 0.2
- IC50 [21]: 340 nM
- IC50 [22]: 160 nM
- Activity [23]: Active
- Activity [24]: Active
- Activity [25]: Dose-dependent effect
- IC50 [26]: 100 nM
- Activity [27]: tde
- IC50 [28]: 10 nM
